Assay results taken from ChEMBL document CHEMBL1154265, “Alkaloids from the leaves of Daphniphyllum subverticillatum” (J Nat Prod, 2009).
Calls of active or inactive are those of the source. The calls are words filed in the database; no cut-off is given here.

What was measured:
A549 = test: Cytotoxicity against human A549 cells after 72 hrs by sulforhodamine B assay; format: functional, cell-based
Procedure, shortened: (§1)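 SRB staining on A-549, BEL-7402 and HMEC (human microvascular endothelial) cells, run to earlier published protocols, with pseudolaric acid B as the positive control; IC50 values reported.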

Bel-7402 = test: Cytotoxicity against human Bel7402 cells after 72 hrs by sulforhodamine B assay; format: functional, cell-based; procedure, shortened: as §1
P388 = test: Cytotoxicity against mouse P388 cells after 72 hrs by MTT assay; format: functional, cell-based
Procedure, shortened: (§2)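 MTT read-out on HL-60 and P-388 cells, run to earlier published protocols, with pseudolaric acid B as the positive control; IC50 values reported.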

HMEC = test: Cytotoxicity against human HMEC cells after 72 hrs by sulforhodamine B assay; format: cell-based; details: for Activity: human, hmec; procedure, shortened: as §1
HL-60 = test: Cytotoxicity against human HL60 cells after 72 hrs by MTT assay; format: functional, cell-based; procedure, shortened: as §2

Row | Compound | Activity (A549) | Activity (Bel-7402) | Activity (P388) | Activity (HMEC) | Activity (HL-60) | IC50 (Bel-7402; Bel-7402, 72 h) [µM] | IC50 (P388; P388, 72 h) [µM] | IC50 (HMEC; Homo sapiens, HMEC) [µM] | IC50 (HL-60; HL-60, 72 h) [µM]
1 | COC(=O)[C@@H]1C[C@@]23C(=O)[C@@H]4C[C@H]5N(C[C@@H](CCC6=C2[C@@H]1CC6)[C@]53COC(C)=O)C[C@H]4C [SUBDAPHNIDINE A] | inactive | inactive | inactive | Non-toxic | inactive | – | – | – | –
2 | CC(C)[C@H]1CC[C@@]2(C)[C@@H]3C[C@@H](O)[C@]45CCC[C@H]4[C@@]2(CCC(=O)[C@]2(C)CO[C@]4(C)CCC2O4)[C@@H]1N5C3 [HYDROXYCODAPHNIPHYLLINE] | inactive | inactive | inactive | Non-toxic | inactive | – | – | – | –
3 | COC(=O)CC[C@]12C3=CCC[C@@H]3CC[C@@H]3C=N[C@@H]1[C@@H](C(C)C)CC[C@@]32C [DAPHNEZOMINE L METHYL ESTER] | inactive | inactive | inactive | Non-toxic | inactive | – | – | – | –
4 | CC(=O)O[C@@H]1CC[C@@]2(C)O[C@@H](O)[C@@]1(C)C2CC[C@@]12[C@@H]3NC4C(CC[C@@]45CCC[C@H]51)[C@]2(C)CC[C@@H]3C(C)C (stereo not given in full) [DAPHNILONGERIDINE] | inactive | – | – | – | – | 9.7 | 2.4 | 2.7 | 9.5
5 | CC[C@@]1(O)CC[C@@]2(CO1)[C@H]1CCC3=C4[C@H](C[C@@H]3O)[C@H](C(=O)OC)C[C@@]42CN(C)C1 | inactive | inactive | inactive | Non-toxic | inactive | – | – | – | –
